Data published in ChEMBL document CHEMBL1155280, “New arylthioindoles and related bioisosteres at the sulfur bridging group. 4. Synthesis, tubulin polymerization, cell growth inhibition, and molecular modeling studies” (J Med Chem, 2009).
Activity calls are given as the source filed them. The rule behind the calls is not given here.

Assays:
[1] = species: Bos taurus; test: Inhibition of [3H]colchicine binding to bovine tubulin at 5 uM after 10 mins by DEAE-cellulose filter method
[2] = tested on: MCF7; test: Growth inhibition of human MCF7 cells after 48 hrs by sulforhodamine B assay; format: functional, cell-based; conditions: MCF7, 48 h
[3] = Inhibition of tubulin polymerization after 20 mins by spectrophotometry
How it was run: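 Tubulin 10 μM in 0.8 M monosodium glutamate, pH 6.6, preincubated 15 min at 30 °C with varying drug, chilled on ice. GTP added to 0.4 mM, turbidity at 350 nm followed 20 min at 30 °C. Extent of assembly measured; IC50 ± SD.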

[4] = Growth inhibition of Potorous tridactylus PtK2 cells; format: cell-based
How it was run: (§1)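 Human aortic smooth muscle, PtK2 kidney epithelial, rat A10 aortic smooth muscle and HUVEC lines grown as the supplier recommends, under 5% CO2.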

[5] = tested on: HUVEC; test: Growth inhibition of HUVEC; format: cell-based; conditions: Homo sapiens; how it was run: as §1
[6] = Growth inhibition of HSMC; format: cell-based; conditions: Homo sapiens; how it was run: as §1
[7] = tested on: MCF7; test: Selectivity index, ratio of IC50 for rat A10 cells to IC50 for human MCF7 cells; format: functional
How it was run: (§2)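 Selectivity index: IC50 in the named nontransformed line divided by IC50 in MCF-7 cells.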

[8] = Growth inhibition of mouse J774.1 cells at 300 nM after 48 hrs by MTT assay relative to control; format: cell-based; conditions: read-out: GI
[9] = tested on: M14; test: Cytotoxicity against human M14 cells after 48 hrs by MTT assay; format: functional, cell-based; conditions: for IC50: M14, 48 h
How it was run: (§3)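 MTT assay. Seeded 10^5 cells/well, compound added after 24 h at 10, 30, 50, 100, 150, 200 nM for 24 or 48 h. MTT 1 mg/mL, 2 h at 37 °C in dark, formazan dissolved in DMSO, read at 550 nm. Triplicate; 0.5% DMSO control.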

[10] = tested on: A10; test: Growth inhibition of rat A10 cells; format: cell-based; how it was run: as §1
[11] = tested on: HEK293; test: Cytotoxicity against HEK293 cells assessed as effect on cell morphology at 300 nM after 48 hrs by time-lapse microscopy; format: cell-based; conditions: human, hek293, 48 h, 0.3 µM
How it was run: (§4)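 Morphology of HEK and M14 cells followed by time-lapse microscopy in 96-well plates at 37 °C, 5% CO2, with images captured every hour over 48 h.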

[12] = tested on: HeLa; test: Antiproliferative activity against human HeLa cells assessed as cell proliferation at 0.5 uM after 24 hrs by MTT assay relative to control; format: functional; conditions: read-out: Activity
How it was run: (§5)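 HeLa and HCT116/chr3 cells grown at 37 °C, 5% CO2 in D-MEM with 10% fetal calf serum (HCT116/chr3 medium plus 500 μg/mL G418). Seeded 1 × 10^3 cells/well, treated 24 h later for 24 h from 10 mM DMSO stock; 1% DMSO solvent control. Quadruplicate, repeated three times; given as % of control ± SD.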

[13] = tested on: HCT-116; test: Antiproliferative activity against human HCT116 cells expressing mismatch repair gene MLH1 complemented with chromosome 3 assessed as cell proliferation at 0.5 uM after 24 hrs by MTT assay relative to control; format: functional; conditions: HCT-116, 24 h, read-out: Activity; how it was run: as §5
[14] = tested on: MCF7; test: Selectivity index, ratio of IC50 for Potorous tridactylus PtK2 cells to IC50 for human MCF7 cells; format: functional; how it was run: as §2
[15] = tested on: HEK293; test: Cytotoxicity against HEK293 cells after 48 hrs by MTT assay; format: cell-based, Homo sapiens; conditions: for Activity: human, hek293, 48 h; how it was run: as §3
[16] = tested on: U-937; test: Cytotoxicity against human U937 cells at 10 to 200 nM by MTT assay; format: functional, cell-based; conditions: TDE = time-dependent effect; how it was run: as §3
[17] = tested on: M14; test: Cytotoxicity against human M14 cells assessed as effect on cell morphology at 300 nM after 48 hrs by time-lapse microscopy; format: functional, cell-based; how it was run: as §4
[18] = tested on: HeLa; test: Antiproliferative activity against human HeLa cells assessed as cell proliferation at 1 uM after 24 hrs by MTT assay relative to control; format: functional; conditions: read-out: Activity; how it was run: as §5
[19] = tested on: U-937; test: Cytotoxicity against human U937 cells after 48 hrs by MTT assay; format: functional, cell-based; conditions: for IC50: U-937, 48 h; how it was run: as §3
[20] = tested on: M14; test: Cytotoxicity against human M14 cells at 10 to 200 nM by MTT assay; format: functional, cell-based; conditions: TDE = time-dependent effect; how it was run: as §3
[21] = tested on: HCT-116; test: Antiproliferative activity against human HCT116 cells expressing mismatch repair gene MLH1 complemented with chromosome 3 assessed as cell proliferation at 1 uM after 24 hrs by MTT assay relative to control; format: functional; conditions: HCT-116, 24 h, read-out: Activity; how it was run: as §5
[22] = tested on: MCF7; test: Selectivity index, ratio of IC50 for HUVEC to IC50 for human MCF7 cells; how it was run: as §2
[23] = species: Homo sapiens; test: Selectivity index, ratio of IC50 for HSMC to IC50 for human MCF7; how it was run: as §2
[24] = tested on: HEK293; test: Cytotoxicity against HEK293 cells at 10 to 200 nM by MTT assay; format: cell-based; conditions: human, hek293, 0.2 µM; TDE = time-dependent effect; how it was run: as §3
[25] = tested on: Saccharomyces cerevisiae; test: Toxicity in Saccharomyces cerevisiae assessed as growth inhibition at first dilution at 20 uM after 3 days; format: organism-based; conditions: in vivo, 72 h
How it was run: (§6)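 S. cerevisiae BY4741 grown at 28 °C in minimal SD medium with 2% glucose. Exponential culture (5 × 10^6 cells/mL) exposed 18 h at 28 °C to compound at 20 μM, washed, resuspended in SD, serially diluted 10-fold, incubated overnight. Spotted onto YPD plates; growth scored by dilution reached after 3 days at 28 °C.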

[26] = tested on: Saccharomyces cerevisiae; test: Toxicity in Saccharomyces cerevisiae assessed as growth inhibition at second dilution at 20 uM after 3 days; format: organism-based; conditions: in vivo, 72 h; how it was run: as §6

## CCOC(=O)c1[nH]c2ccc(OC)cc2c1Cc1cc(OC)c(OC)c(OC)c1
[1]
  inhibition: 42%
[2]
  IC50: 0.093 µM
[3]
  IC50: 2.8 µM

## CCOC(=O)c1[nH]c2ccc(OC)cc2c1Sc1cc(OC)c(OC)c(OC)c1
[1]
  inhibition: 71%
[2]
  IC50: 0.046 µM
[3]
  IC50: 2.4 µM

## CCOC(=O)c1[nH]c2ccc(Cl)cc2c1CCc1cc(OC)c(OC)c(OC)c1
[3]
  IC50: > 40 µM

## CCOC(=O)c1[nH]c2ccc(Cl)cc2c1C(=O)c1cc(OC)c(OC)c(OC)c1
[1]
  inhibition: 49%
[2]
  IC50: 0.11 µM
[3]
  IC50: 1.4 µM

## CCOC(=O)c1cccn1Cc1cc(OC)c(OC)c(OC)c1
[3]
  IC50: > 40 µM

## COc1cc(Cn2c(C)c(C)c(C)c2C(=O)OCCOCCO)cc(OC)c1OC
[3]
  IC50: > 40 µM

## COC(=O)c1[nH]c2ccccc2c1Sc1cc(OC)c(OC)c(OC)c1
[1]
  inhibition: 74%
[3]
  IC50: 2.9 µM

## CC(=O)O[C@H]1C(=O)[C@@]2(C)[C@H]([C@H](OC(=O)c3ccccc3)[C@]3(O)C[C@H](OC(=O)[C@H](O)[C@@H](NC(=O)c4ccccc4)c4ccccc4)C(C)=C1C3(C)C)[C@]1(OC(C)=O)CO[C@@H]1C[C@@H]2O [PACLITAXEL]
[4]
  IC50: 0.021 µM
[5]
  IC50: 0.007 µM
[6]
  IC50: 0.006 µM

## CCOC(=O)c1[nH]c2ccc(Cl)cc2c1Cc1cc(OC)c(OC)c(OC)c1
[1]
  inhibition: 39%
[2]
  IC50: 0.23 µM
[3]
  IC50: 2.5 µM

## COC(=O)c1[nH]c2ccc(OC)cc2c1Cc1cc(OC)c(OC)c(OC)c1
[7]
  Ratio IC50: 3.9
[8]
  inhibition at 48 h, 0.3 µM: 20%
[9]
  Activity: Dose-dependent effect
  IC50: 0.137 µM
[10]
  IC50: 0.13 µM
[1]
  inhibition: 59%
[4]
  IC50: 0.19 µM
[5]
  IC50: 0.17 µM
[11]
  Activity: Toxic
[12]
  growth at 0.5 µM: 52%
[2]
  IC50: 0.033 µM
[13]
  growth at 0.5 µM: 69%
[14]
  Ratio IC50: 5.8
[15]; Homo sapiens, HEK293, 48 h
  IC50: 0.181 µM
[15]
  Activity: Dose-dependent effect
[16]
  Activity: tde
[3]
  IC50: 1.4 µM
[17]
  Activity: Active
[18]
  growth at 1 µM: 51%
[19]
  Activity: Dose-dependent effect
  IC50: 0.189 µM
[6]
  IC50: 0.07 µM
[20]
  Activity: tde
[21]
  growth at 1 µM: 69%
[22]
  Ratio IC50: 5.2
[23]
  Ratio IC50: 2.1
[24]
  Activity: tde

## CCOC(=O)c1[nH]c2ccc(Cl)cc2c1Sc1cc(OC)c(OC)c(OC)c1
[1]
  inhibition: 53%
[3]
  IC50: 2.2 µM

## COC(=O)c1[nH]c2ccc(OC)cc2c1C(O)c1cc(OC)c(OC)c(OC)c1 (centres undefined)
[3]
  IC50: > 40 µM

## COC(=O)c1[nH]c2ccc(Cl)cc2c1Cc1cc(OC)c(OC)c(OC)c1
[1]
  inhibition: 49%
[2]
  IC50: 0.087 µM
[3]
  IC50: 1.7 µM

## COC(=O)c1[nH]c2ccccc2c1C(=O)c1cc(OC)c(OC)c(OC)c1
[1]
  inhibition: 49%
[2]
  IC50: 0.033 µM
[3]
  IC50: 2.7 µM

## CCOC(=O)c1c(C)cc(C)n1Cc1cc(OC)c(OC)c(OC)c1
[3]
  IC50: > 40 µM

## COc1cc(Cn2cccc2C(=O)O)cc(OC)c1OC
[25]
  Activity: Toxic
[2]
  IC50: > 2.5 µM
[3]
  IC50: > 40 µM
[26]
  Activity: Non-toxic

## COc1ccc2[nH]cc(Cc3cc(OC)c(OC)c(OC)c3)c2c1
[3]
  IC50: 14 µM

## COc1cc(Cc2c[nH]c3ccc(Cl)cc23)cc(OC)c1OC
[3]
  IC50: 24 µM

## COc1ccc2[nH]cc(Sc3cc(OC)c(OC)c(OC)c3)c2c1
[1]
  inhibition: 61%
[2]
  IC50: 0.022 µM
[3]
  IC50: 4.1 µM

## COc1cc(Sc2c[nH]c3ccc(Br)cc23)cc(OC)c1OC
[7]
  Ratio IC50: 4.9
[8]
  inhibition at 48 h, 0.3 µM: 20%
[9]
  Activity: Dose-dependent effect
  IC50: 0.194 µM
[25]
  Activity: Toxic
[10]
  IC50: 0.21 µM
[1]
  inhibition: 65%
[4]
  IC50: 0.23 µM
[5]
  IC50: 0.4 µM
[11]
  Activity: Toxic
[12]
  growth at 0.5 µM: 47%
[2]
  IC50: 0.043 µM
[13]
  growth at 0.5 µM: 60%
[14]
  Ratio IC50: 5.3
[15]
  Activity: Dose-dependent effect
[16]
  Activity: tde
[3]
  IC50: 1.6 µM
[26]
  Activity: Non-toxic
[17]
  Activity: Active
[18]
  growth at 1 µM: 56%
[19]
  Activity: Dose-dependent effect
  IC50: 0.1 µM
[6]
  IC50: 0.3 µM
[20]
  Activity: tde
[21]
  growth at 1 µM: 60%
[22]
  Ratio IC50: 9.3
[23]
  Ratio IC50: 7
[24]
  Activity: tde
